ABCB6 inh MLPCN – inhibitors of human ABC transporter ABCB6. 360,000 tested, 0.19% active. fluorescence ratio to DMSO, % at 10 µM. Q9NP58. K562-ABCB6 porphyrin accumulation, flow cytometry, 1 h; stronger effect = lower value;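 active = fluorescence ratio to DMSO below 75%, the collection mean minus 3 SD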;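 note: signal is porphyrin accumulated inside mitochondria; 100% equals median channel fluorescence of DMSO control wells; lower ratio means ABCB6 inhibition with less porphyrin fluorescence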
Exocytosis inh – blocks lytic granule exocytosis. TALL-104 LAMP-1 surface exposure, flow cytometry; cells stimulated with thapsigargin and PMA. inhibition, % at 10 µM. 360,000 tested, 0.66% active;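 active = inhibition above about 55%, limit read from the data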
DAGLB inhibitor – diacylglycerol lipase beta (human) inhibition. HEK293T DAGLB membrane lysate, EnzChek fluorogenic substrate. Q8NCG7. inhibition, % at 5.17 µM. 340,000 tested, 0.059% active; in the data active = inhibition above about 34%;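 note: 0% = enzyme with vehicle and 100% = wells lacking enzyme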
FGF22 binding – binders of recombinant human FGF22 by thermal shift | Q9HCT0 | SYPRO orange fluorescence; percent of sucrose octasulfate shift, DMSO zero | activity (Tm shift, normalised), % at 9.99 µM | 340,000 tested, 1.5% active | AID 651658;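 active = mean Tm shift, scaled 0 neutral to 100 positive control, at about 1.3% or above, every replicate too, limit read from the data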
Target sequence (Q9HCT0 whole entry, looked up): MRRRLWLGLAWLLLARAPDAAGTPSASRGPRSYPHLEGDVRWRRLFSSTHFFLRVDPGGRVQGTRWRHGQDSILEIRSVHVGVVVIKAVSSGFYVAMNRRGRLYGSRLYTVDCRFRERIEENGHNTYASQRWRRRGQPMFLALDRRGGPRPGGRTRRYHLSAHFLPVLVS
MT1-MMP act inh – blocks activation of human MT1-MMP; P50281; 360,000 tested, 0.061% active; GFP/RFP ratio change, % at 20 µM; HT1080 RFP-PRO-GFP cells, GFP/RFP ratio fluorescence, overnight; percent of plate control window, DMSO zero;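 active = GFP/RFP ratio change of at least 30% with cell ATP level not reduced by more than half and red fluorescence within 50% of control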
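Assay system: HT1080 RFP-PRO-GFP cells. Benchmarks: DMSO vehicle wells and RFP-L50D-GFP reporter cell wells. Times: overnight cell settling, then overnight compound exposure, 37 °C, 5% CO2. Compound: 20 µM single dose, 1% DMSO. Read-out basis: GFP/RFP fluorescence ratio.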
VLA-4 inh – inhibition in a human VLA-4 binding assay. VLA-4 expressing cells, ligand binding flow cytometry. 330,000 tested, 0.2% active. inhibition, % (about 7 µM as worked out from the volumes in the protocol); in the data active = inhibition above about 50%
Starred values were filed as active, the others as inactive; i = inactive; . = not tested or not shown. Most compounds without a hit are left out; they make up all but 2% or so of the library.

SMILES	ABCB6 inh MLPCN	Exocytosis inh	DAGLB inhibitor	FGF22 binding	MT1-MMP act inh	VLA-4 inh
CCCN(C)C[C@H]1OCCCC[C@@H](C)Oc2ccc(NC(=O)Nc3ccc4c(c3)OCO4)cc2C(=O)N([C@H](C)CO)C[C@@H]1C	.	.	.	0	.	.
COC(=O)c1sccc1NC(=O)CSCCc1ccncc1	100	-12	-1	43*	2	17
O=C(CNC(=O)C1CC1)Nc1ccc(F)c(F)c1F	100	15	4	43*	-5	0
CCOc1cc(CNCCc2c[nH]c3ccccc23)cc(Cl)c1OCC(N)=O	100	1	-1	0	-8	8
Cc1ccc(NC(=O)c2cccc(OCc3c(C)noc3C)c2)c(C)c1	86	-1	-4	.	7	41
CC(=O)/C=C1/C(=O)Nc2ccccc21	105	7	2	44*	0	21
COc1ccc(/C=C2\CN(Cc3ccccc3)C/C(=C\c3ccc(OC)c(O)c3)C2=O)cc1O	95	67*	7	0	-21	2
CSc1nsc(SCC(=O)Nc2nc3ccccc3s2)n1	97	-2	-2	44*	-1	4
CN1C(=O)c2cc(NC(=O)c3cnccn3)ccc2OC[C@H]2O[C@@H](CC(=O)NCC3CC3)CC[C@@H]21	.	.	.	0	.	.
CCC(=O)N1CC2(CCN(Cc3cncnc3)CC2)c2c([nH]c3cc(OC)ccc23)[C@@H]1CO	.	.	.	0	.	.
CCN1CCN(CCc2nc3cc([N+](=O)[O-])ccc3n2C)CC1	98	25	1	0	4	10
O=C1c2cccc3c(N4CCCCC4)ccc(c23)C(=O)N1CCO	112	30	-20	.	-231	-22
CO[C@@H]1CN(C)C(=O)c2cc(NC(=O)C3CC3)ccc2OC[C@H](C)N(C)C[C@H]1C	.	.	.	0	.	.
CCN1C/C(=C/c2sccc2C)c2nc3ccccc3c(C(=O)O)c2C1	96	0	-1	0	-5	0
CCC1CCCCN1CCCNC(=O)c1ccc2nc(N3CCCCC3)sc2c1 (centres undefined)	107	-3	1	0	-4	0
O=C(NCCc1ccccc1)c1c(F)cccc1F	101	2	0	43*	2	-6
O=C(Nc1ccccc1NC(=O)c1csnn1)c1csnn1	105	-4	-1	43*	1	11
CCN(C(=O)CSc1nc2cc(Cl)ccc2c(=O)n1Cc1ccco1)C1CCS(=O)(=O)C1 (centres undefined)	98	-3	0	44*	-1	20
CC(C)C1C(c2ccccc2)N(C)C(c2ccccc2)CC1(O)c1ccccc1 (centres undefined)	101	12	-10	0	-32	6
COCCN=c1scc(-c2cccs2)n1/N=C/c1ccc(O)c(O)c1O	84	2	16	89*	-9	-12
COc1cc(NC(=O)CSc2nncn2C)c(C)cc1[N+](=O)[O-]	99	15	-1	43*	-1	0
C[C@@H]1CN([C@H](C)CO)C(=O)c2cc(C#CCN(C)C)cnc2O[C@@H]1CN(C)C(=O)CCN1CCCCC1	.	.	.	0	.	.
COc1ccc(C(=O)Nc2ccc(NC(=O)c3cccs3)cc2)cc1Cl	97	-1	1	43*	2	2
COc1ccc(C(=O)OCC(=O)N(Cc2ccccc2)Cc2ccccc2)c(O)c1	99	6	-10	43*	1	.
COc1ccc(-c2nn(-c3ccccc3)cc2C(=O)OCC(=O)c2ccc(C)c([N+](=O)[O-])c2)cc1	92	2	-5	43*	-2	3
CO[C@H]1CN(C)C(=O)c2cc(C#N)ccc2OC[C@@H]2O[C@H](CC[C@H]2OC)CCN(C)C(=O)[C@H]1C	.	.	.	0	.	.
C/C(CC(=O)Nc1ccc(Cl)cc1C(F)(F)F)=N\NC(=O)c1ccccn1	97	-6	1	43*	-1	4
Cc1ccc(S(=O)(=O)Nc2ccc3cn[nH]c3c2)cc1C	99	-2	.	44*	-5	-3
C#CCn1c(-c2cccs2)nc2ccccc21	93	-5	4	43*	-5	-7

High-throughput results as filed in PubChem.
